{"data": "Experimental data from different studies", "target": "D(2) dopamine receptor (DRD2, Homo sapiens, UniProt P14416)", "note": "Lines come from different studies, so protocols differ."}
{"SMILES": "CCc1ccc(OCC(=O)N2CCN(Cc3ccc4c(c3)OCO4)CC2)c(Br)c1", "read-out": "enzyme activity", "action": "inhibitor", "tested at": "10 µM", "endpoint": "inhibition", "result": "23.1%"}
{"SMILES": "CC(C)Cn1cnc2c(N)nc3ccccc3c21", "read-out": "ligand displacement", "method": "radioligand", "tested at": "10 µM", "endpoint": "inhibition", "result": "14%"}
{"SMILES": "Cc1c(N2CCNCC2)nc2ccc(Br)cc2c1C(=O)NC[C@H](CCC(=O)O)c1ccccc1Cl", "read-out": "ligand displacement", "tested at": "10 µM", "endpoint": "inhibition", "result": "2.75%"}
{"SMILES": "COc1ccc(S(=O)(=O)N2CCCCC2)cc1C", "read-out": "ligand displacement", "method": "radioligand", "tested at": "10 µM", "endpoint": "inhibition", "result": "< 30%"}
{"SMILES": "C[C@H](C(=O)N[C@H]1COc2ccccc2[C@@H]1S(C)(=O)=O)c1ccc(F)cc1", "read-out": "cell-free assay", "tested at": "10 µM", "endpoint": "inhibition", "result": "-3%"}
{"SMILES": "c1ccc(C2(N3CCCCC3)CCCCC2)cc1", "read-out": "enzyme activity", "action": "inhibitor", "tested at": "10 µM", "endpoint": "inhibition", "result": "18.1%"}
{"SMILES": "c1ccc(C(NCCNC(c2ccccc2)c2ccccc2)c2ccccc2)cc1", "read-out": "cell-free assay", "tested at": "10 µM", "endpoint": "inhibition", "result": "31%"}
{"SMILES": "CNc1nc2cc(OCCCCN3CCC(c4cccc(Cl)c4Cl)CC3)ccc2s1", "read-out": "β-arrestin recruitment", "action": "agonist", "cell line": "HTLA", "endpoint": "Emax", "result": "< 20%"}
{"SMILES": "COc1ccc(N=Nc2ccc3[nH]cc(CCN(C)C)c3c2)cc1", "read-out": "ligand displacement", "method": "radioligand", "tested at": "10 µM", "endpoint": "inhibition", "result": "< 50%"}
{"SMILES": "COCc1c(-c2cc3cc(C)cc(OC)c3s2)c2c(N)ncnn2c1CN1CCNC(=O)C1", "read-out": "ligand displacement", "method": "radioligand", "tested at": "10 µM", "endpoint": "inhibition", "result": "19%"}
{"SMILES": "COc1ccc(C(=O)NCc2cc(C(C)C)no2)cc1OC1CCN(C)CC1", "read-out": "ligand displacement", "method": "radioligand", "tested at": "10 µM", "endpoint": "inhibition", "result": "18%"}
{"SMILES": "CCN(CC)CCCC[C@H](NC(=O)[C@H](CC(C)C)NC(=O)[C@H](C)NC(=O)[C@H](Cc1ccccc1)NC(=O)c1ccc(C(C)(C)C)cc1)C(=O)N[C@@H](CO)C(=O)OC", "read-out": "ligand displacement", "method": "radioligand", "tested at": "10 µM", "endpoint": "inhibition", "result": "40%"}
{"SMILES": "CN(CCN1CCC(OC(=O)Nc2ccccc2-c2ccccc2)CC1)C(=O)c1ccc(CN2CCC(C(N)=O)CC2)cc1", "read-out": "ligand displacement", "method": "radioligand", "tested at": "1 µM", "endpoint": "inhibition", "result": "-8%"}
{"SMILES": "N#CC1(c2ccccn2)CCN(Cc2cc(C(=O)O)c(=O)n3ccccc23)CC1", "read-out": "cell-free assay", "tested at": "10 µM", "endpoint": "inhibition", "result": "-16.8%"}
{"SMILES": "Clc1ccc2c(C3CCN(CCc4c[nH]c5ccccc45)CC3)c[nH]c2c1", "read-out": "ligand displacement", "method": "radioligand", "tested at": "10 µM", "endpoint": "inhibition", "result": "98%"}
{"SMILES": "OC(c1ccc(F)cc1)C(F)(F)CCN1CCC(O)(c2ccc(Cl)cc2)CC1 (racemic)", "read-out": "ligand displacement", "method": "radioligand", "tested at": "10 µM", "endpoint": "inhibition", "result": "> 50%"}
